# Data published in ChEMBL document CHEMBL1126988, “Quinolone antibacterials containing the new 7-[3-(1-aminoethyl)-1- pyrrolidinyl] side chain: the effects of the 1-aminoethyl moiety and its stereochemical configurations on potency and in vivo efficacy” (J Med Chem, 1993).
# Columns and labels:
# Staphylococcus aureus [1] = assay: Minimum inhibitory concentration was evaluated in vitro against Staphylococcus aureus H 228; type: functional
# Outline: (§1)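 Standard microtitration broth assay against a panel of 10 Gram-positive and Gram-negative organisms. MIC read in µg/mL and averaged over multiple experiments.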
# Streptococcus pyogenes [2] = assay: Minimum inhibitory concentration was evaluated in vitro against Streptococcus pyogenes C 203; type: functional; outline: as §1
# Streptococcus pyogenes [3] = assay: Compounds were evaluated in vivo for antibacterial activity for mouse protection against Streptococcus pyogenes C 203 after oral administration; type: functional; settings: for ED50: Streptococcus pyogenes, C 203, po, read-out: PD50
# [4] = Clonogenic cytotoxicity against hamster V-79 cells; type: functional, Cricetulus griseus, V79
# Outline: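 Chinese hamster V-79 cells grown overnight, then drug-treated for 3 h at 37 °C. Medium is replaced with fresh medium and cells are incubated 5 days to allow colony formation. IC50 (µg/mL) is the concentration inhibiting colony formation by 50% relative to control.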
# Escherichia coli [5] = assay: Antibacterial activity in vitro against Escherichia coli Vogel; type: functional; outline: as §1
# Escherichia coli [6] = assay: Antibacterial activity against Escherichia coli Vogel after oral administration in mouse; type: functional; settings: for ED50: Escherichia coli, po, read-out: PD50
# Streptococcus pneumoniae = assay: Minimum inhibitory concentration was evaluated in vitro against Streptococcus pneumoniae SV-1; type: functional; outline: as §1
# Providencia rettgeri = assay: Minimum inhibitory concentration was evaluated in vitro against Providencia rettgeri M1771; type: functional; outline: as §1
# Klebsiella pneumoniae = assay: Minimum inhibitory concentration was evaluated in vitro against Klebsiella pneumoniae MGH2; type: functional; outline: as §1
# Streptococcus pyogenes [7] = assay: Antibacterial activity measured as mouse protection against Streptococcus pyogenes C 203 after subcutaneous administration; type: functional; settings: for ED50: Streptococcus pyogenes, C 203, sc, read-out: PD50
# Escherichia coli [8] = assay: Antibacterial activity against Escherichia coli Vogel after subcutaneous administration in mouse; type: functional; settings: for ED50: Escherichia coli, sc, read-out: PD50
# Staphylococcus aureus [9] = assay: Minimum inhibitory concentration was evaluated in vitro against Staphylococcus aureus UC 76; type: functional; outline: as §1
# Enterococcus faecalis = assay: Minimum inhibitory concentration was evaluated in vitro against Enterococcus faecalis MGH-2; type: functional; outline: as §1
# Enterobacter cloacae = assay: Minimum inhibitory concentration in vitro against Enterobacter cloacae MA 2646; type: functional
# Pseudomonas aeruginosa = assay: Minimum inhibitory concentration was evaluated in vitro against Pseudomonas aeruginosa UI-18; type: functional; outline: as §1
# Mus musculus = species: Mus musculus; assay: Compounds were evaluated for phototoxicity no-effect dose in mouse; type: functional
# Outline: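 Depilated female CD-1 mice, five per dose plus controls. Animals are dosed orally and then exposed daily to UV-A (320–400 nm) for 3 h, for up to 4 days or until a definite positive response. Redness or erythema relative to controls, read 24 h after irradiation, counts as positive. Reported as the highest dose with no effect (mg/kg).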
# [10] = Staphylococcus aureus, read-out: MIC
# [11] = Streptococcus pyogenes, read-out: MIC
# [12] = Escherichia coli, read-out: MIC
# [13] = Streptococcus pneumoniae, read-out: MIC
# [14] = Providencia rettgeri, read-out: MIC
# [15] = Klebsiella pneumoniae, read-out: MIC
# [16] = Enterococcus faecalis, read-out: MIC
# [17] = Enterobacter cloacae, read-out: MIC
# [18] = Pseudomonas aeruginosa, read-out: MIC
Compound,MIC (Staphylococcus aureus [1]; [10]),MIC (Streptococcus pyogenes [2]; [11]),ED50 (Streptococcus pyogenes [3]),Cytotoxicity [4],MIC (Escherichia coli [5]; [12]),ED50 (Escherichia coli [6]),MIC (Streptococcus pneumoniae; [13]),MIC (Providencia rettgeri; [14]),MIC (Klebsiella pneumoniae; [15]),ED50 (Streptococcus pyogenes [7]),ED50 (Escherichia coli [8]),MIC (Staphylococcus aureus [9]; [10]),MIC (Enterococcus faecalis; [16]),MIC (Enterobacter cloacae; [17]),MIC (Pseudomonas aeruginosa; [18]),further results
CCN[C@H](C)[C@H]1CCN(c2c(F)c(N)c3c(=O)c(C(=O)O)cn(C4CC4)c3c2F)C1 (racemic),0.003 µg/mL,0.003 µg/mL,0.3 mg/kg,42 µg/mL,0.025 µg/mL,2 mg/kg,0.003 µg/mL,0.1 µg/mL,0.05 µg/mL,0.3 mg/kg,1 mg/kg,0.003 µg/mL,0.013 µg/mL,0.025 µg/mL,0.8 µg/mL,
CCN[C@H](C)[C@@H]1CCN(c2nc3c(cc2F)c(=O)c(C(=O)O)cn3C2CC2)C1,0.05 µg/mL,0.05 µg/mL,6 mg/kg,87 µg/mL,0.1 µg/mL,7 mg/kg,0.025 µg/mL,1.6 µg/mL,0.2 µg/mL,4 mg/kg,6 mg/kg,0.025 µg/mL,0.05 µg/mL,0.4 µg/mL,1.6 µg/mL,
COc1c(N2CC[C@@H]([C@@H](C)N)C2)c(F)cc2c(=O)c(C(=O)O)cn(C3CC3)c12,0.025 µg/mL,0.013 µg/mL,6 mg/kg,41 µg/mL,0.05 µg/mL,,0.013 µg/mL,0.2 µg/mL,0.1 µg/mL,1 mg/kg,,0.003 µg/mL,0.025 µg/mL,0.05 µg/mL,0.8 µg/mL,
CN[C@H](C)[C@@H]1CCN(c2c(F)c(N)c3c(=O)c(C(=O)O)cn(C4CC4)c3c2F)C1,0.006 µg/mL,0.006 µg/mL,,24 µg/mL,0.05 µg/mL,,0.006 µg/mL,0.2 µg/mL,0.1 µg/mL,,,0.003 µg/mL,0.013 µg/mL,0.05 µg/mL,0.8 µg/mL,Dose (Mus musculus): <30 mg/kg
CCn1cc(C(=O)O)c(=O)c2cc(F)c(N3CCC(C(C)NC)C3)c(OC)c21 (racemic),0.025 µg/mL,0.013 µg/mL,2 mg/kg,,0.2 µg/mL,22 mg/kg,0.013 µg/mL,0.4 µg/mL,0.2 µg/mL,0.3 mg/kg,4 mg/kg,0.003 µg/mL,0.025 µg/mL,0.8 µg/mL,1.6 µg/mL,
CCN[C@@H](C)[C@@H]1CCN(c2nc3c(cc2F)c(=O)c(C(=O)O)cn3C2CC2)C1,,,,,,,,,,,,,,,,MIC (Staphylococcus aureus [1]): 0.2 µg/mL; MIC (Streptococcus pyogenes [2]): 0.4 µg/mL; PD50 (Streptococcus pyogenes [3]): 15 mg/kg; MIC (Escherichia coli [5]): 0.2 µg/mL; PD50 (Escherichia coli [6]): 3 mg/kg; MIC (Streptococcus pneumoniae): 0.1 µg/mL; MIC (Providencia rettgeri): 1.6 µg/mL; MIC (Klebsiella pneumoniae): 0.4 µg/mL; PD50 (Streptococcus pyogenes [7]): 9 mg/kg; PD50 (Escherichia coli [8]): 1 mg/kg; MIC (Staphylococcus aureus [9]): 0.1 µg/mL; MIC (Enterococcus faecalis): 0.2 µg/mL; MIC (Enterobacter cloacae): 0.2 µg/mL; MIC (Pseudomonas aeruginosa): 3.1 µg/mL
NC1CCN(c2c(F)cc3c(=O)c(C(=O)O)cn(C4CC4)c3c2C(F)(F)F)C1 (stereo not drawn),0.2 µg/mL,,,250 µg/mL,0.1 µg/mL,3 mg/kg,,,,22 mg/kg,1 mg/kg,,,0.1 µg/mL,,Dose (Mus musculus): >100 mg/kg
CC1(CN)CCN(c2c(F)c(N)c3c(=O)c(C(=O)O)cn(C4CC4)c3c2F)C1 (stereo not drawn),0.013 µg/mL,0.013 µg/mL,8 mg/kg,,0.2 µg/mL,,0.003 µg/mL,0.2 µg/mL,0.1 µg/mL,1 mg/kg,1 mg/kg,0.003 µg/mL,0.025 µg/mL,0.1 µg/mL,0.8 µg/mL,PD50 (Escherichia coli [6]): 9 mg/kg
CCN[C@H](C)[C@@H]1CCN(c2c(F)c(N)c3c(=O)c(C(=O)O)cn(C4CC4)c3c2F)C1,0.006 µg/mL,0.003 µg/mL,1 mg/kg,15 µg/mL,0.05 µg/mL,,0.003 µg/mL,0.2 µg/mL,0.1 µg/mL,0.5 mg/kg,,0.003 µg/mL,0.025 µg/mL,0.1 µg/mL,1.6 µg/mL,
